Experimental data: ChEMBL document CHEMBL2016522, “Discovery and Hit-to-Lead Optimization of Non-ATP Competitive MK2 (MAPKAPK2) Inhibitors” (ACS Med Chem Lett, 2011)

Columns and labels:
[1] = molecular target: T1, MAP kinase-activated protein kinase 2 (Homo sapiens, UniProt P49137); assay: Inhibition of MK2 using Acam peptide as substrate incubated for 30 mins prior to substrate addition measured after 10 mins using 100 uM ATP by DELFIA assay
[2] = molecular target: T1, MAP kinase-activated protein kinase 2; assay: Inhibition of MK2-mediated HSP27 phosphorylation in IL-1beta stimulated human SW1353 cells incubated for 30 mins prior to IL-1beta-stimulation measured after 27 mins by ELISA; assay type: cell-based
[3] = Cytotoxicity against human SW1353 cells after 30 mins by ATP-dependent luciferase luminescence assay; assay type: cell-based
[4] = AUC (0 to 6 hrs) in rat at 10 mg/kg, po; assay type: ADME, organism-based; set-up: time < 6 hr, dose 10 mg/kg, route oral; settings: plasma
How it was run: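 Single oral dose of 10 mg/kg in rats. Plasma exposure is reported as AUC in nM h.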

[5] = molecular target: T1, MAP kinase-activated protein kinase 2; assay: Inhibition of MK2 using Acam peptide as substrate incubated for 30 mins prior to substrate addition measured after 10 mins using 2 uM ATP by DELFIA assay
[6] = molecular target: Interleukin-1 receptor-associated kinase 4 (Homo sapiens, UniProt Q9NWZ3); assay: Inhibition of human IRAK4
[7] = molecular target: Calcium/calmodulin-dependent protein kinase type IV (Homo sapiens, UniProt Q16566); assay: Inhibition of human CAMK4
[8] = molecular target: Serine/threonine-protein kinase Chk1 (Homo sapiens, UniProt O14757); assay: Inhibition of human CHK1
[9] = molecular target: Hepatocyte growth factor receptor (Homo sapiens, UniProt P08581); assay: Inhibition of human MET
[10] = molecular target: Serine/threonine-protein kinase 3 (Homo sapiens, UniProt Q13188); assay: Inhibition of human MST2
[11] = molecular target: Testis-specific serine/threonine-protein kinase 2 (Homo sapiens, UniProt Q96PF2); assay: Inhibition of human TSSK2
[12] = molecular target: Rho-associated protein kinase 2 (Homo sapiens, UniProt O75116); assay: Inhibition of human ROCK2
[13] = molecular target: Insulin-like growth factor 1 receptor (Homo sapiens, UniProt P08069); assay: Inhibition of human IGF1R
Chain of Insulin-like growth factor 1 receptor (P08069 31-736 limits assumed): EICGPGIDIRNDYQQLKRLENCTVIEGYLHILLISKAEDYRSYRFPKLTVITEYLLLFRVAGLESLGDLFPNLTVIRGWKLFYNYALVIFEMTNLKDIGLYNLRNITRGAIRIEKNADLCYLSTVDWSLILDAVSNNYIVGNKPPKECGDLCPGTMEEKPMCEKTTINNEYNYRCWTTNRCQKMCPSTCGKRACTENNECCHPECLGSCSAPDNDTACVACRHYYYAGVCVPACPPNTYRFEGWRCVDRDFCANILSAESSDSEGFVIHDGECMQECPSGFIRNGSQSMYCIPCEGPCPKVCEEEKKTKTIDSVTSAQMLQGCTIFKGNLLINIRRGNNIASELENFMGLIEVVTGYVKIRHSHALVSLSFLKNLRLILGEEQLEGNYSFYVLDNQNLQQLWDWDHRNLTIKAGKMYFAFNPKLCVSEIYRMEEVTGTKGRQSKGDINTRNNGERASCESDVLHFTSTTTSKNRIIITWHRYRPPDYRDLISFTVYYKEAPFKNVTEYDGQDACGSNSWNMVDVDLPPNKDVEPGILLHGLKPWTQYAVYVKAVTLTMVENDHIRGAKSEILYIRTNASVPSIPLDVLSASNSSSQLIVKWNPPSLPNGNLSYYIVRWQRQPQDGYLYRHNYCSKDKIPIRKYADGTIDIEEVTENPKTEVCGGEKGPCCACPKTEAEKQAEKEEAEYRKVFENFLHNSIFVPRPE
Chain of Insulin-like growth factor 1 receptor (P08069 741-1367 limits assumed): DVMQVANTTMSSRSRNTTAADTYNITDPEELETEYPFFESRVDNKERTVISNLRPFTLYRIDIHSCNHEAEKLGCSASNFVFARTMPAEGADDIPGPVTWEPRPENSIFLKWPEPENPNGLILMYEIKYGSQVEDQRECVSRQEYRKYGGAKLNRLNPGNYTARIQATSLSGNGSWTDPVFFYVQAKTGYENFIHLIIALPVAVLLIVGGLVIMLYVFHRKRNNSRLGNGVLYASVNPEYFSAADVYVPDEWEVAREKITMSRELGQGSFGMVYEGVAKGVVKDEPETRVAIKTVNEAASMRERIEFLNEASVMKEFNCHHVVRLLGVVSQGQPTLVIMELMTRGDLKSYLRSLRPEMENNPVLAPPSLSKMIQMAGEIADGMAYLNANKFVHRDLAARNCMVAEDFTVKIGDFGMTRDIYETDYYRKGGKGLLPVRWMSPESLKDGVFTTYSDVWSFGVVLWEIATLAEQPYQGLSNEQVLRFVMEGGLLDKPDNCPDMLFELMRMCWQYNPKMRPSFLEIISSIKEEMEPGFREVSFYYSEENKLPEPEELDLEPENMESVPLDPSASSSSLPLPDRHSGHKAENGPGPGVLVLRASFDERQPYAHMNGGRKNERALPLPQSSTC

[14] = molecular target: RAC-alpha serine/threonine-protein kinase (Homo sapiens, UniProt P31749); assay: Inhibition of human AKT1
Chain of RAC-alpha serine/threonine-protein kinase (P31749 whole entry): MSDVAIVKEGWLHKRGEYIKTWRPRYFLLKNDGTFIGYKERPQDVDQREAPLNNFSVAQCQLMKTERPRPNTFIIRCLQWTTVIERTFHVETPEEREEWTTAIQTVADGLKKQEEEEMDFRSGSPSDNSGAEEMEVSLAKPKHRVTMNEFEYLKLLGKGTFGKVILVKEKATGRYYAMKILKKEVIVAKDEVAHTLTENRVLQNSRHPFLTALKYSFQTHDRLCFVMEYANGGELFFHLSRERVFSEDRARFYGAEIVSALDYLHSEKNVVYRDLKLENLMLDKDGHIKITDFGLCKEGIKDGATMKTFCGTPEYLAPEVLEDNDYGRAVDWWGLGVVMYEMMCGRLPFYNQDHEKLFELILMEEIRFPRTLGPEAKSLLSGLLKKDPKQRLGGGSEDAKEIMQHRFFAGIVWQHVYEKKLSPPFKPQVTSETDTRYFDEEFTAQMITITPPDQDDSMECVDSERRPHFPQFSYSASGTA

[15] = molecular target: Inhibitor of nuclear factor kappa-B kinase subunit beta (Homo sapiens, UniProt O14920); assay: Inhibition of human IKKB
Chain of Inhibitor of nuclear factor kappa-B kinase subunit beta (O14920 whole entry): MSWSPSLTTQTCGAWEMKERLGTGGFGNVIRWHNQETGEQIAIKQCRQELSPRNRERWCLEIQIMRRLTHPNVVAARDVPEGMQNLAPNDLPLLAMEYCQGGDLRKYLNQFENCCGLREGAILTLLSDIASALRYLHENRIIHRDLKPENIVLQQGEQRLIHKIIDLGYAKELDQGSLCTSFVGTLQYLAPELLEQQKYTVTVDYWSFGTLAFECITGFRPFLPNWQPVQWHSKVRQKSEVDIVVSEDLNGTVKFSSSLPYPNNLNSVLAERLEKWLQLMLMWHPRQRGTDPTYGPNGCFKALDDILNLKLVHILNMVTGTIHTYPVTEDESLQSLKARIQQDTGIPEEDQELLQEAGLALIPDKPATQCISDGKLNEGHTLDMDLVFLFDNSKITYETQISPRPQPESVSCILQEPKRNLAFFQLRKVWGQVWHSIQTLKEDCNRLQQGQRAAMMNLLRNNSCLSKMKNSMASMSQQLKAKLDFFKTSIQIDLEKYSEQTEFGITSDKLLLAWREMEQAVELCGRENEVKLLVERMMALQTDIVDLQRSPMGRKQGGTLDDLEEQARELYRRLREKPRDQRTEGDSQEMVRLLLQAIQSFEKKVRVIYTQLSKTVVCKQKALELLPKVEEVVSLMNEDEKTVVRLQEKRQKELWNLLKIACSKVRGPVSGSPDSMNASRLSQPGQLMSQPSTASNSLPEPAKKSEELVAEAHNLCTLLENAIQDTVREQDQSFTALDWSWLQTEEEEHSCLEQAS

[16] = molecular target: Tyrosine-protein kinase Lck (Homo sapiens, UniProt P06239); assay: Inhibition of human LCK
[17] = molecular target: Casein kinase I isoform delta (Homo sapiens, UniProt P48730); assay: Inhibition of human CSNK1D
Chain of Casein kinase I isoform delta (P48730 whole entry, canonical isoform): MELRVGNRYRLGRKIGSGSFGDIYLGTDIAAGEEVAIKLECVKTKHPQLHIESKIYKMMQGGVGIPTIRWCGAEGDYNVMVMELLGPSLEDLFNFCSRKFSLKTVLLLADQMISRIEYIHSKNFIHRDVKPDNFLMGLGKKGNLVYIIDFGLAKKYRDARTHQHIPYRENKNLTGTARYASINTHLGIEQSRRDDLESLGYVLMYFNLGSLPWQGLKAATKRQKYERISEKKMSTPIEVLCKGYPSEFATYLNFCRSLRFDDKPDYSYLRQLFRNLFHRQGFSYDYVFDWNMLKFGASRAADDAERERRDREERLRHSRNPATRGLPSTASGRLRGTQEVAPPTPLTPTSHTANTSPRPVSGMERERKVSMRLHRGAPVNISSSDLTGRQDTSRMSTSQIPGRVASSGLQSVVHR

[18] = Solubility of the compound; assay type: physicochemical
Cytochrome P450 3A4 [19] = molecular target: T2, Cytochrome P450 3A4 (Homo sapiens, UniProt P08684); assay: Inhibition of CYP3A4 in human liver microsomes co-incubated with testosterone; assay type: ADME, Microsome
T2 sequence (P08684 whole entry): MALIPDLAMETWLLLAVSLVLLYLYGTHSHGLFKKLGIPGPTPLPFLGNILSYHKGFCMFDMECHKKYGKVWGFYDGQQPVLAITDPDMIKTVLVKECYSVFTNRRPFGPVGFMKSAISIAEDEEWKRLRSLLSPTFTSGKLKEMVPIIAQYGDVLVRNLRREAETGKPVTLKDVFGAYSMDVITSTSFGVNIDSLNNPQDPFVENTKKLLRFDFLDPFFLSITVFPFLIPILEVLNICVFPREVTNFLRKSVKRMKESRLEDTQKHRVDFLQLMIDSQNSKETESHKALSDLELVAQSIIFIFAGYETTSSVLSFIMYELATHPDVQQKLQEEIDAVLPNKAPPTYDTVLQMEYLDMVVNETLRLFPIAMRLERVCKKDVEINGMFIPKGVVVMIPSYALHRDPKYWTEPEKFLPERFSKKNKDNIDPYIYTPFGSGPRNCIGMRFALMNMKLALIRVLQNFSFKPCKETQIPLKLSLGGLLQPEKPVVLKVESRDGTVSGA
How it was run: (§1)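 Tested against a panel of cytochrome P450 enzymes at compound concentrations up to 30 μM.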

Cytochrome P450 3A4 [20] = molecular target: T2, Cytochrome P450 3A4; assay: Inhibition of CYP3A4 in human liver microsomes using testosterone as substrate incubated for 30 mins prior to substrate addition; assay type: ADME, Microsome; how it was run: as §1
Cytochrome P450 2D6 [21] = molecular target: T3, Cytochrome P450 2D6 (Homo sapiens, UniProt P10635); assay: Inhibition of CYP2D6 in human liver microsomes co-incubated with dextromethorphan; assay type: ADME, Microsome; how it was run: as §1
T3 sequence (P10635 whole entry): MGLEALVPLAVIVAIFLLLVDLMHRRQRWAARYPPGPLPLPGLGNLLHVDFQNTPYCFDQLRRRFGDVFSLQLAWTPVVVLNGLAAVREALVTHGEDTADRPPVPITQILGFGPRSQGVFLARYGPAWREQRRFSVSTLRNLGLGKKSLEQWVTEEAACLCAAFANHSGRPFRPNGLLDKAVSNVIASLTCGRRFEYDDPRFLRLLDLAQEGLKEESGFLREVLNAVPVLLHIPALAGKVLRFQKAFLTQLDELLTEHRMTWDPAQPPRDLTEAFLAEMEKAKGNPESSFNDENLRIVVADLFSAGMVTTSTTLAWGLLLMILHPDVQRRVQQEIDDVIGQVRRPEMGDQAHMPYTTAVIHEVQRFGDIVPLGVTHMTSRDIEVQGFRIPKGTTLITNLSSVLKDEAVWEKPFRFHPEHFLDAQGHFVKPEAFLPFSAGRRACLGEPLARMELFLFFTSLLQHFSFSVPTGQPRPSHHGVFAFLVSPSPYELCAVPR

Cytochrome P450 2D6 [22] = molecular target: T3, Cytochrome P450 2D6; assay: Inhibition of CYP2D6 in human liver microsomes using dextromethorphan as substrate incubated for 30 mins prior to substrate addition; assay type: ADME, Microsome; how it was run: as §1
Cytochrome P450 2C9 [23] = molecular target: T4, Cytochrome P450 2C9 (Homo sapiens, UniProt P11712); assay: Inhibition of CYP2C9 in human liver microsomes co-incubated with tolbutamide; assay type: ADME, Microsome; how it was run: as §1
T4 sequence (P11712 whole entry): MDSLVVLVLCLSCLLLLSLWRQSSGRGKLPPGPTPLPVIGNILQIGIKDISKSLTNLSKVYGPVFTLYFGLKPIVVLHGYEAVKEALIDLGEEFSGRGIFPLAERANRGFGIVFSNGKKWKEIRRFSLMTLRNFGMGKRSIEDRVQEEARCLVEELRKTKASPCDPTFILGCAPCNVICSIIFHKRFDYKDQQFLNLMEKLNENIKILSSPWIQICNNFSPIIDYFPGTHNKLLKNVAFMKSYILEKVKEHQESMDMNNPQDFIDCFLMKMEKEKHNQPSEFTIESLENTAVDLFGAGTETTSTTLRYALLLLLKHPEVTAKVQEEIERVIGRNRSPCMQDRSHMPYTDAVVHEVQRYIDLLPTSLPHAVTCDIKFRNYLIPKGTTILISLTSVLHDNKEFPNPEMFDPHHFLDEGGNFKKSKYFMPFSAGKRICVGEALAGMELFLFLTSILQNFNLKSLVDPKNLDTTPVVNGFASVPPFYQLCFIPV

Cytochrome P450 2C9 [24] = molecular target: T4, Cytochrome P450 2C9; assay: Inhibition of CYP2C9 in human liver microsomes using tolbutamide as substrate incubated for 30 mins prior to substrate addition; assay type: ADME, Microsome; how it was run: as §1
THP-1 [25] = assay: Antiinflammatory activity in human THP1 cells assessed as inhibition of LPS-induced TNFalpha production incubated for 30 mins prior to LPS-challenge measured after 3 hrs by ELISA; assay type: functional, cell-based
How it was run: (§2)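 Human THP1 acute monocytic leukemia cells are treated with a range of compound concentrations and stimulated with LPS. Secreted TNFα or IL6 is then measured. Each data point is the average, with standard error, of duplicate samples.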

THP-1 [26] = assay: Antiinflammatory activity in human THP1 cells assessed as inhibition of LPS-induced IL6 production incubated for 30 mins prior to LPS-challenge measured after 18 hrs by immunoabsorbent-based electrochemical luminescence assay; assay type: functional, cell-based; how it was run: as §2
SW1353 = assay: Inhibition of IL1beta-stimulated MMP13 secretion in human SW1353 cells incubated for 30 mins prior to IL1beta-stimulation measured after 24 hrs by ELISA; assay type: functional, cell-based
How it was run: (§3)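 Cells are treated with a range of compound concentrations, then stimulated with IL1-β, and secreted MMP-13 is measured. Two cell systems are used: the SW1353 line and human primary chondrocytes derived from osteoarthritis tissue. Each data point is the average, with standard error, of duplicate samples.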

[27] = (§4) Inhibition of IL1beta-stimulated MMP13 secretion in human primary chondrocytes incubated for 30 mins prior to IL1beta-stimulation measured after 24 hrs by ELISA; assay type: functional, cell-based; how it was run: as §3
[28] = molecular target: Casein kinase I isoform gamma-3 (Homo sapiens) (UniProt Q9Y6M4); assay: Inhibition of human CK1gamma3 at 10 uM
Homo sapiens = species on record: Homo sapiens; assay: as §4; assay type: functional, cell-based; how it was run: as §3

T1 sequence (P49137 whole entry): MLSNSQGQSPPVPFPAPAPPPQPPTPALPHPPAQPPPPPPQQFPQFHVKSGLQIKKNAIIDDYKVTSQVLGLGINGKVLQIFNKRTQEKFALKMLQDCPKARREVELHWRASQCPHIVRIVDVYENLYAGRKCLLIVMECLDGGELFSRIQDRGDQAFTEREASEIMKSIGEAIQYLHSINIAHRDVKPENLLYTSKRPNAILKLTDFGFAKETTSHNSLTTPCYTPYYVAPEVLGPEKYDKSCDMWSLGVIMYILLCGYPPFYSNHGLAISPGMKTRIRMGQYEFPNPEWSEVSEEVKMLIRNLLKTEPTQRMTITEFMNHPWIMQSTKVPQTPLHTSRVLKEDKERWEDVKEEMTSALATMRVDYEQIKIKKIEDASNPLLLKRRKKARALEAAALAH

SMILES	IC50 [1]	EC50 [2]	CC50 at 0.5 h [3]	further results
O=C(Nc1ccc(N2CCNCC2)cc1)c1cccc(-c2ccc(Cl)cc2)n1	11 µM	3.9 µM	> 10 µM	–
O=C(Nc1ccc(N2CCNCC2)cc1)c1cc(-c2ccc(Cl)cc2)on1	7.5 µM	1.9 µM	1 µM	–
O=C(Nc1ccc(N2CCNCC2)cc1)c1ccc(-c2cccc(Cl)c2)o1	> 20 µM	> 5 µM	13 µM	–
COc1ccc(-c2ccc(C(=O)Nc3ccc(N4CCNCC4)cc3)o2)cc1	22 µM	8 µM	–	–
O=C(Nc1ccc(N2CCNCC2)cc1)c1ccc(-c2ccc(C(F)(F)F)cc2)o1	20 µM	> 7.7 µM	> 15 µM	–
O=C(Nc1ccc(N2CCNCC2)c(F)c1)c1ccc(-c2ccc(Cl)cc2)o1	6.7 µM	> 3.4 µM	16 µM	–
Cl.O=C(c1ccc(-c2ccc(Cl)cc2)o1)N(Cc1ccccn1)c1ccc(N2CCNCC2)cc1	–	–	–	AUC(0-t) at 6 h [4]: 2.3 µM·h
O=C(Nc1ccc(N2CCNCC2)cc1C(F)(F)F)c1ccc(-c2ccc(Cl)cc2)o1	> 20 µM	> 8 µM	18 µM	–
O=C(Nc1ccc(N2CCNCC2)cc1)c1ccc(-c2ccc(Cl)cc2)o1	5.5 µM	2 µM	> 10 µM	IC50 [5]: 5 µM; IC50 [6]: 7.5 µM; IC50 [7]: > 30 µM; IC50 [8]: > 30 µM; IC50 [9]: > 30 µM; IC50 [10]: > 30 µM; IC50 [11]: > 30 µM; IC50 [12]: > 30 µM; IC50 [13]: > 30 µM; IC50 [14]: > 30 µM; IC50 [15]: > 30 µM; IC50 [16]: > 30 µM; IC50 [17]: > 30 µM; solubility [18]: > 20 µM
Cc1cc(Cl)ccc1-c1ccc(C(=O)Nc2ccc(N3CCNCC3)cc2)o1	5.9 µM	1.4 µM	8.8 µM	–
O=C(Nc1ccc(N2CCC(O)CC2)cc1)c1ccc(-c2ccc(Cl)cc2)o1	> 20 µM	–	–	–
O=C(Nc1ccc(C2=CCNCC2)cc1)c1ccc(-c2ccc(Cl)cc2)o1	2.1 µM	1.3 µM	6.5 µM	–
CN1CCN(c2ccc(NC(=O)c3ccc(-c4ccc(Cl)cc4)o3)cc2)CC1	6 µM	20 µM	–	–
CCCN(C(=O)c1ccc(-c2ccc(Cl)cc2)o1)c1ccc(N2CCNCC2)cc1	–	–	> 20 µM	–
O=C(Nc1ccc(N2CCNCC2)cc1)c1ccc(-c2ccc(Cl)cc2)s1	9 µM	5 µM	8 µM	–
O=C(c1ccc(-c2ccc(Cl)cc2)o1)N(Cc1ccccn1)c1ccc(N2CCNCC2)cc1 [listing 1 of 2 here]	–	–	> 20 µM	IC50 (Cytochrome P450 3A4 [19]): > 20 µM; IC50 (Cytochrome P450 3A4 [20]): > 20 µM; IC50 (Cytochrome P450 2D6 [21]): > 20 µM; IC50 (Cytochrome P450 2D6 [22]): > 20 µM; IC50 (Cytochrome P450 2C9 [23]): > 20 µM; IC50 (Cytochrome P450 2C9 [24]): > 30 µM; IC50 (THP-1 [25]): 4.4 µM; IC50 (THP-1 [26]): 5.2 µM; IC50 (SW1353): 5.7 µM; IC50 [27]: 2.2 µM
O=C(c1ccc(-c2ccc(Cl)cc2)o1)N(Cc1ccccn1)c1ccc(N2CCNCC2)cc1 [listing 2 of 2 here]	–	–	–	inhibition [28]: > 50%; inhibition (THP-1 [25]): Dose-dependent effect; inhibition (THP-1 [26]): Dose-dependent effect; inhibition (SW1353): Dose-dependent effect; inhibition (Homo sapiens): Dose-dependent effect
Cn1ccnc1CN(C(=O)c1ccc(-c2ccc(Cl)cc2)o1)c1ccc(N2CCNCC2)cc1	–	–	> 20 µM	–
O=C(Nc1ccc(N2CCNCC2)cc1)c1csc(-c2ccc(Cl)cc2)n1	9.5 µM	0.9 µM	0.9 µM	–
CCCCN(C(=O)c1ccc(-c2ccc(Cl)cc2)o1)c1ccc(N2CCNCC2)cc1	–	–	19 µM	–
CN(C(=O)c1ccc(-c2ccc(Cl)cc2)o1)c1ccc(N2CCNCC2)cc1	–	–	> 20 µM	–
CC(C)N(C(=O)c1ccc(-c2ccc(Cl)cc2)o1)c1ccc(N2CCNCC2)cc1	1.2 µM	2.7 µM	> 20 µM	–
O=C(Nc1ccc(N2CCNCC2)cc1)c1ccc(-c2ccc(Cl)cc2Cl)o1	7.6 µM	1.6 µM	8.1 µM	–
O=C(Nc1ccc(N2CCNCC2)cc1)c1ccc(-c2ccc(Cl)s2)o1	6.9 µM	> 8 µM	> 20 µM	–
CCN(C(=O)c1ccc(-c2ccc(Cl)cc2)o1)c1ccc(N2CCNCC2)cc1	–	–	> 8 µM	–
O=C(Nc1ccc(N2CCNCC2=O)cc1)c1ccc(-c2ccc(Cl)cc2)o1	15 µM	–	–	–
O=C(Nc1ccc(N2CCNCC2)cc1)c1ccc(-c2ccccc2Cl)o1	8 µM	> 8 µM	15 µM	–
O=C(c1ccc(-c2ccc(Cl)cc2)o1)N(Cc1ccncc1)c1ccc(N2CCNCC2)cc1	–	–	> 8 µM	–
